Assay results of several laboratories.
Target: Cyclin-dependent kinase 14 (CDK14, Homo sapiens, UniProt O94921)

SMILES	assay	conditions	remaining binding [%]
CN(C)c1nccc(-c2cnn3ncccc23)n1	binding	1 µM	89
Cc1cnc(Nc2ccc(C(=O)N3CCC(N4CCCC4)CC3)cc2)nc1-c1cc2ccccc2s1	binding, competition with immobilised ligand	1 µM	100
Cc1nc(C2CCN(C(=O)c3ccc(OC(F)(F)F)cc3N)CC2)c2ncc(N3CCN(C)CC3)cc2n1	cell-free assay, competition with immobilised ligand	1 µM	100
COc1cnc(Nc2cccc(S(N)(=O)=O)c2)nc1N1CCN(c2ccccc2)C(=O)C1	binding, competition with immobilised ligand	1 µM	100
Nc1ncc2c(n1)-c1c([nH]c3ccc(C#CC4CC4)cc13)CCCC2	binding, competition with immobilised ligand	1 µM	88
N[C@H]1CCN(c2nccc(-c3cnn4ncccc34)n2)C1	binding	1 µM	100
CNCc1ccccc1-c1csc([C@H](C)Nc2nc(C)nc3cc(OC)c(OC)cc23)c1	cell-free assay, competition with immobilised ligand	1 µM	100
O=C(Nc1c[nH]nc1C(=O)NC1CCNCC1)c1cc(F)cc(F)c1	binding, competition with immobilised ligand	1 µM	99
COc1ccnn2ncc(-c3ccnc(N(C)C)n3)c12	binding	1 µM	100
O=C(N[C@H]1CCCCC/C=C\C2C[C@@]2(C(=O)O)NC(=O)[C@@H]2C[C@@H](Oc3ccncc3)CN2C1=O)OC1CCCC1 (stereo partly shown)	binding, competition with immobilised ligand	1 µM	91
CNC(=O)[C@@H]1CC[C@@H](n2c(-c3ccc4cnccc4c3)nc3ccc(C(=O)NCc4cccc(C(N)=O)c4)cc32)C1	binding, competition with immobilised ligand	1 µM	100
C[C@@H]1CCN(c2nccc(-c3cnn4ncccc34)n2)C1	binding	1 µM	100
c1cncc(-c2cccc(Nc3nccc(NC4CCCCC4)n3)c2)c1	binding, competition with immobilised ligand	10 µM	90
CS(=O)(=O)c1cc(C2(NC(=O)c3cncc4c3cnn4-c3ccc(F)cc3)CC2)ccn1	cell-free assay, competition with immobilised ligand	1 µM	100
CCN1CCN(Cc2ccc(C(=O)Nc3ccc(C)c(Oc4ccc5c(c4)CC(=O)N5)c3)cc2C(F)(F)F)CC1	binding, competition with immobilised ligand	1 µM	100
Cc1cnn2ncc(-c3ccnc(N(C)C)n3)c2c1	binding	1 µM	91
O=C(NCCCN1CCOCC1)c1ccc(Nc2nccc(-c3cc4ccccc4s3)n2)cc1	binding, competition with immobilised ligand	1 µM	100
CN(C)c1nccc(-c2cnc3ncccn23)n1	binding	1 µM	100
Cc1cc(NC(=O)c2cccc(S(F)(F)(F)(F)F)c2)cc(-n2ccn3nc(-c4cccnc4)cc23)c1	cell-free assay, competition with immobilised ligand	1 µM	93.8
